Results as given in ChEMBL document CHEMBL1144914, “Bisintercalating threading diacridines: relationships between DNA binding, cytotoxicity, and cell cycle arrest” (J Med Chem, 2003).
Numbered stars: 1 amine (or outer) side, 2 acyl side, 3 side chain; on linkers, the order of the positions; unused ones are H or OH. Bridge positions count the residues as written; N and C are the ends. Square brackets hold non-standard residues; d marks the D form. Peptide text beside a SMILES is read from it. I, II: the chains in the order shown. Actinocin(1to9) = Cc1c2oc3c(C)ccc(C(=O)[*:2])c3nc-2c(C(=O)[*:1])c(N)c1=O; NMeV = CN[C@H](C(=O)O)C(C)C; Sar = CNCC(=O)O

Tests used:
CCRF-CEM = assay: Cytotoxicity in human leukemic CCRF-CEM cells.; assay type: functional, cell-based
Procedure, shortened: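 CCRF-CEM cells in RPMI 1640 with 10% FBS, 2 mM glutamine and pen/strep at 37 °C, 5% CO2, seeded at 1 × 10^5 cells/mL. Agent from 1 mM water stock, diluted in PBS over a concentration range, 72 h exposure. Cells counted by Coulter Counter. Duplicate wells, each curve repeated at least three times. IC50 is 50% growth inhibition versus medium control, from a sigmoidal fit.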

Nucleic Acid [1] = assay: Dissociation time constant (Tau 1) for dissociation of compound and calf thymus DNA complex; assay type: nucleic-acid assay; conditions: Bos taurus
Procedure, shortened: (§1)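 Sonicated calf thymus DNA–ligand complex equilibrated 1 h at room temperature in 0.1 SHE buffer (HEPES, EDTA, 0.1 M NaCl, pH 7.0), then rapidly mixed with SDS at 23 °C. Final concentrations 500 μM DNA, 50 μM ligand, 20 mM SDS. Absorbance followed at 423 nm over 420–3600 s and expressed as fraction of reaction. Multiexponential nonlinear least-squares fit; mean of five runs.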

Nucleic Acid [2] = assay: Dissociation time constant (Tau 3) for dissociation of compound and calf thymus DNA complex; assay type: nucleic-acid assay; conditions: Bos taurus; procedure, shortened: as §1
Nucleic Acid [3] = assay: Dissociation time constant (Tau 2) for dissociation of compound and calf thymus DNA complex; assay type: nucleic-acid assay; conditions: Bos taurus; procedure, shortened: as §1

| Time constant (Nucleic Acid [1]) | Time constant (Nucleic Acid [2]) | Time constant (Nucleic Acid [3]) | SMILES | IC50 (CCRF-CEM) |
| --- | --- | --- | --- | --- |
|  |  |  | CC[C@@]1(O)C(=O)OCc2c1cc1n(c2=O)Cc2cc3ccccc3nc2-1 [CAMPTOTHECIN] | 5.3 nM |
| 6 s | 180 s | 33 s | CN(C)CCNC(=O)c1cccc2c(NCCNCCNCCNc3c4ccccc4nc4c(C(=O)NCCN(C)C)cccc34)c3ccccc3nc12 | 590 nM |
|  |  |  | COC1C(O)CC(OC2CC(Oc3cc4cc5c(c(O)c4c(O)c3C)C(=O)[C@@H](OC3CC(OC4CC(OC6CC(C)(O)C(OC(C)=O)C(C)O6)C(O)C(C)O4)C(O)C(C)O3)[C@H]([C@H](OC)C(=O)[C@@H](O)[C@@H](C)O)C5)OC(C)C2OC(C)=O)OC1C (stereo partly drawn) [CHROMOMYCIN] | 3.5 nM |
| 6 s | 130 s | 32 s | CN(C)CCNC(=O)c1cccc2c(NCCCNCCCNc3c4ccccc4nc4c(C(=O)NCCN(C)C)cccc34)c3ccccc3nc12 | 50 nM |
|  |  |  | O=C(NCCN1CCOCC1)c1cccc2c(NCCCCCCCCNc3c4ccccc4nc4c(C(=O)NCCN5CCOCC5)cccc34)c3ccccc3nc12 | 810 nM |
|  |  |  | CS[C@H]1SC[C@H]2C(=O)N(C)[C@@H](C(C)C)C(=O)OC[C@@H](NC(=O)c3cnc4ccccc4n3)C(=O)N[C@@H](C)C(=O)N(C)[C@@H]1C(=O)N(C)[C@@H](C(C)C)C(=O)OC[C@@H](NC(=O)c1cnc3ccccc3n1)C(=O)N[C@@H](C)C(=O)N2C [ECHINOMYCIN] | 0.5 nM |
|  |  |  | O=C(NCCN1CCOCC1)c1cccc2c(NCCCCCCNc3c4ccccc4nc4c(C(=O)NCCN5CCOCC5)cccc34)c3ccccc3nc12 | 710 nM |
| 7 s | 220 s | 22 s | CN(C)CCNC(=O)c1cccc2c(NCCN3CCN(CCNc4c5ccccc5nc5c(C(=O)NCCN(C)C)cccc45)CC3)c3ccccc3nc12 | 63 nM |
|  |  |  | O=C(NCCN1CCOCC1)c1cccc2c(NCCNCCNCCNc3c4ccccc4nc4c(C(=O)NCCN5CCOCC5)cccc34)c3ccccc3nc12 | 710 nM |
|  |  |  | CN(C)CCNC(=O)c1cccc2c(NCCCCCCNc3c4ccccc4nc4c(C(=O)NCCN(C)C)cccc34)c3ccccc3nc12 | 87 nM |
|  |  |  | O=C1c2c(O)ccc(O)c2C(=O)c2c(NCCNCCO)ccc(NCCNCCO)c21 [MITOXANTRONE] | 3.6 nM |
|  |  |  | COC(=O)[C@@H]1c2cc3c(c(O)c2[C@@H](O[C@@H]2O[C@@H](C)[C@H](OC)[C@@](C)(OC)[C@H]2OC)C[C@]1(C)O)C(=O)c1c(O)cc2c(c1C3=O)O[C@@H]1O[C@@]2(C)[C@H](O)[C@@H](N(C)C)[C@@H]1O [NOGALAMYCIN] | 59 nM |
|  |  |  | O=C(NCCN1CCOCC1)c1cccc2c(NCCN3CCN(CCNc4c5ccccc5nc5c(C(=O)NCCN6CCOCC6)cccc45)CC3)c3ccccc3nc12 | 290 nM |
|  |  |  | COc1cc(NS(C)(=O)=O)ccc1Nc1c2ccccc2nc2ccccc12 [AMSACRINE] | 130 nM |
| 5 s | 53 s | 17 s | CN(C)CCNC(=O)c1cccc2c(NCCCCCCCCNc3c4ccccc4nc4c(C(=O)NCCN(C)C)cccc34)c3ccccc3nc12 | 35 nM |
|  |  |  | O=C(NCCN1CCOCC1)c1cccc2c(NCCCCNCCCNc3c4ccccc4nc4c(C(=O)NCCN5CCOCC5)cccc34)c3ccccc3nc12 | 75 nM |
|  |  |  | CN(C)CCNC(=O)c1cccc2c(NCCCCNCCCNc3c4ccccc4nc4c(C(=O)NCCN(C)C)cccc34)c3ccccc3nc12 | 250 nM |
| 5 s | 88 s | 30 s | O=C(NCCN1CCOCC1)c1cccc2c(NCCCNCCCNc3c4ccccc4nc4c(C(=O)NCCN5CCOCC5)cccc34)c3ccccc3nc12 | 47 nM |
| 19 s | 790 s | 68 s | Cc1c2oc3c(C)ccc(C(=O)N[C@@H]4C(=O)N[C@H](C(C)C)C(=O)N5CCC[C@H]5C(=O)N(C)CC(=O)N(C)[C@@H](C(C)C)C(=O)O[C@@H]4C)c3nc-2c(C(=O)N[C@@H]2C(=O)N[C@H](C(C)C)C(=O)N3CCC[C@H]3C(=O)N(C)CC(=O)N(C)[C@@H](C(C)C)C(=O)O[C@@H]2C)c(N)c1=O [DACTINOMYCIN] (I: T[dV]P[Sar][NMeV] / II: T[dV]P[Sar][NMeV]; ester I:1-I:C, II:1-II:C; linker I:N-II:N via Actinocin(1to9)) | 1.6 nM |
|  |  |  | COc1cc(NS(C)(=O)=O)ccc1Nc1c2ccccc2nc2c(C(N)=O)cccc12 | 120 nM |
